The text below walks through data of ChEMBL document CHEMBL5661969, “Preclinical evaluation of a potent novel DNA-dependent protein kinase inhibitor NU7441” (Cancer Res, 2006).

Series [1] can be described thus: Ratio of drug level in tumor to plasma of human SW620 cell xenografted athymic nude CD1 mouse at 10 mg/kg, ip measured after 90 mins by HPLC analysis. It counts as ADME, organism-based. The note with it: tumor and plasma. In a few lines:
(§1)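 Female CD-1 nu/nu mice bearing s.c. flank SW620 tumours (1×10^7 cells, ~650 mm³ at 10–14 days) given 10 mg/kg i.p. Tissues snap frozen, homogenised 1:3 in PBS. Acetonitrile precipitation, C18 HPLC with acetate pH 5/acetonitrile 75:25 mobile phase, UV 329 nm; tissue levels by method of addition. Tissue/plasma ratio, mean of three mice per time.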

Series [2] can be described thus: In vivo inhibition of DNA-PK in human SW620 cells xenografted athymic nude CD1 mouse assessed as potentiation of etoposide phosphate-induced antitumor activity at 10 mg/kg, ip administered 5 times daily for 5 days relative to control. The format is functional, SW-620. Conditions: time 5 day. The method, boiled down: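 CD-1 nude mice carry palpable s.c. SW620 xenografts (~5×5 mm, 8-10 days), five per group. Treated i.p. daily for 5 days with saline, agent in 40% PEG 400/saline, etoposide phosphate 11.35 mg/kg (equal to 10 mg/kg etoposide), or both, agent given immediately before etoposide phosphate. Read-outs are median relative tumour volume, time to 4× volume (growth delay) and body weight.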

Series [3] is described as follows: Ratio of drug level in tumor to plasma of human SW620 cell xenografted athymic nude CD1 mouse at 10 mg/kg, ip measured after 240 mins by HPLC analysis. The format is ADME, organism-based. Conditions: tumor and plasma. The method, boiled down:
as §1

A short description of series [4]: Ratio of drug level in liver to plasma of human SW620 cell xenografted athymic nude CD1 mouse at 10 mg/kg, ip measured after 30 mins by HPLC analysis. It counts as ADME, organism-based. In a few lines:
as §1

A short description of series [5]: Clearance in BALB/c mouse at 5 mg/kg, iv by HPLC analysis. Conditions: in vivo. The format is ADME, organism-based. The method, boiled down:
(§2)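 Female BALB/c mice dosed 5 mg/kg i.v. in 10% DMSO/10% cyclodextrin in saline, or 10 mg/kg i.p. or orally at 1 mg/mL in 40% PEG400/saline. Plasma taken at 5, 10, 15, 30, 60, 90, 120, 180, 240 and 360 min, three mice per time. Acetonitrile precipitation, C18 HPLC with UV detection at 329 nm against a plasma standard curve. Parameters derived from mean concentrations.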

The nature of series [6]: Ratio of drug level in kidney to plasma of human SW620 cell xenografted athymic nude CD1 mouse at 10 mg/kg, ip measured after 30 mins by HPLC analysis. The format is ADME, organism-based. Conditions: kidney and plasma. In a few lines:
as §1

The nature of series [7]: Bioavailability in BALB/c mouse at 5 mg/kg, iv by HPLC analysis. The format is ADME, organism-based. Conditions: in vivo. In a few lines:
as §2

A short description of series [8]: AUClast in BALB/c mouse at 5 mg/kg, iv by HPLC analysis. It counts as ADME, organism-based. The note with it: in vivo. The method, boiled down:
as §2

A short description of series [9]: Cmax in BALB/c mouse at 10 mg/kg, po by HPLC analysis. It counts as ADME, organism-based. Conditions: in vivo. In a few lines: as §2
Series [10] in a line: Ratio of drug level in kidney to plasma of human SW620 cell xenografted athymic nude CD1 mouse at 10 mg/kg, ip measured after 60 mins by HPLC analysis. The format is ADME, organism-based. The method, boiled down: as §1
The nature of series [11]: AUCinfinity in BALB/c mouse at 10 mg/kg, po by HPLC analysis. The format is ADME, organism-based. The note with it: in vivo. The method, boiled down: as §2
Series [12] can be described thus: Ratio of drug level in kidney to plasma of human SW620 cell xenografted athymic nude CD1 mouse at 10 mg/kg, ip measured after 15 mins by HPLC analysis. The note with it: kidney and plasma. It counts as ADME, organism-based. In a few lines: as §1
Series [13] in a line: Clearance in BALB/c mouse at 10 mg/kg, ip by HPLC analysis. It counts as ADME, organism-based. Conditions: in vivo. In a few lines: as §2
Series [14] deals with LoVo. The series is described as follows: Cell cycle arrest in human LoVo cells assessed as increase in G1-phase cell population at 1 umol/L measured after 1 hr by propidium iodide staining based flow cytometry relative to control. The format is toxicity. Conditions: 1 µM, dose 1 µmol/L. In a few lines:
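Asynchronous SW620 or LoVo cells, seeded 24 h earlier, given control or 1 μmol/L agent medium for 1 h before ionizing radiation, etoposide or doxorubicin, then incubated a further 16 h. Cells fixed in 70% ethanol, stained with propidium iodide (400 μg/mL) plus RNase (1 mg/mL), and analysed by 488 nm flow cytometry.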

Series [15] can be described thus: Ratio of drug level in liver to plasma of human SW620 cell xenografted athymic nude CD1 mouse at 10 mg/kg, ip measured after 15 mins by HPLC analysis. The format is ADME, organism-based. In a few lines: as §1
Series [16] is described as follows: Ratio of drug level in spleen to plasma of human SW620 cell xenografted athymic nude CD1 mouse at 10 mg/kg, ip measured after 90 mins by HPLC analysis. The format is ADME, organism-based. In a few lines: as §1
Series [17] can be described thus: AUCinfinity in BALB/c mouse at 5 mg/kg, iv by HPLC analysis. The note with it: in vivo. It counts as ADME, organism-based. In a few lines: as §2
A short description of series [18]: Ratio of drug level in tumor to plasma of human SW620 cell xenografted athymic nude CD1 mouse at 10 mg/kg, ip measured after 30 mins by HPLC analysis. It counts as ADME, organism-based. The note with it: tumor and plasma. The method, boiled down: as §1
Series [19] can be described thus: Ratio of drug level in spleen to plasma of human SW620 cell xenografted athymic nude CD1 mouse at 10 mg/kg, ip measured after 240 mins by HPLC analysis. The format is ADME, organism-based. In a few lines: as §1
Series [20] in a line: Cmax in BALB/c mouse at 10 mg/kg, ip by HPLC analysis. It counts as ADME, organism-based. The note with it: in vivo. The method, boiled down:
as §2

A short description of series [21]: Inhibition of DNA-PK in Chinese hamster DNA-PK proficient V3-YAC cells assessed as potentiation of etoposide-induced cytotoxicity by measuring etoposide LD90 at 0.5 umol/L measured after 16 hrs by crystal violet staining based assay. Further details: species or system Cricetulus griseus. The note with it: dose 0.5 µmol/L, condition cancer.

As for `O=c1cc(N2CCOCC2)oc2c(-c3cccc4c3sc3ccccc34)cccc12`, the Kp at 1.5 h turned out to be 1.5 in [1] and 8.7 in [16]. For the same compound, in series [2], the Efficacy came to 100%. Also, the Kp at 4 h in series [3] stood at 4.6; in series [19] it was 19. Moreover, the Kp at 0.5 h stood at 11 in [4], 3.4 in series [6] and 1.4 in series [18]. Besides, the clearance in series [5] turned out to be 65 mL/min/kg. In series [7], this compound returned an F of 100%. The same compound had an AUC(0-t) in [8] of 1270 ng·h/mL. The Cmax was determined as 500 ng/mL in series [9] and 2400 ng/mL in series [20]. Further, the Kp at 1 h in series [10] amounted to 3.6. Moreover, the results for the AUC(0-inf) in series [11] and in series [17] were 1200 ng·h/mL and 1300 ng·h/mL, respectively. For the same compound, the values for the Kp at 0.25 h in [12] and in [15] were 4.2 and 6.4, respectively. The CL/F in [13] amounted to 66 mL/min/kg. Besides, the Activity in series [14] is 54%. For the same compound, in series [21], the LD90 came to 0.8 µmol/L.
